Converted amounts (≈) assume the structure as drawn. The source made the active and inactive calls. The rule behind the calls is not given here.
Columns and labels:
[1] = Cytotoxicity against human HepG2 cells assessed as rate of ATP content at 30 uM after 1 day by ATPLite-M assay relative to control; type: cell-based; conditions: read-out: Activity
[2] = target: T1, Corticotropin-releasing factor receptor 1 (Homo sapiens, UniProt P34998); test: Displacement of [125I]-CRF from human CRF1 receptor expressed in CHO cellular membrane fraction after 1.5 hrs by liquid scintillation counting method; type: cell-based
T1 sequence (P34998 whole entry): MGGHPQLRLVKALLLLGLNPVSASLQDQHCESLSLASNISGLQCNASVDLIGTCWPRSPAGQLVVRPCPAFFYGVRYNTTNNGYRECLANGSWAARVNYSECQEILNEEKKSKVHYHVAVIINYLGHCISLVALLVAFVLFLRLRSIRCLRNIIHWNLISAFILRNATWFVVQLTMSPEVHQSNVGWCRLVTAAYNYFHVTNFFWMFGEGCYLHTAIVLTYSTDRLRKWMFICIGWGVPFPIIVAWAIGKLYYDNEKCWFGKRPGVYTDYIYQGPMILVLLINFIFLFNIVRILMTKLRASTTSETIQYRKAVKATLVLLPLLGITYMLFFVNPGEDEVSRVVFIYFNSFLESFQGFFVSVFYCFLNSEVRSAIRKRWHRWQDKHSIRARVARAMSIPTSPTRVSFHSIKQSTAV

[3] = Octanol-water partition co-efficient, log D of the compound at pH 7.4 by HPLC analysis; type: physicochemical
Mus musculus [4] = test: Ex vivo inhibition of [125I]-CRF binding to CRF1 receptor in mouse olfactory bulb at 20 mg/kg, po after 1 hr by gamma scintillation counting method; type: functional
Summary of the method: (§1)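 Compound suspended in 0.5% methyl cellulose in water and dosed orally (10 mL/kg), 5 mice/group. Incubated with 100 pM ovine 125I-CRF at rt for 2 h, then GF/C filtration.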

Mus musculus [5] = test: Ex vivo inhibition of [125I]-CRF binding to CRF1 receptor in mouse frontal cortex at 20 mg/kg, po after 1 hr by gamma scintillation counting method; type: functional; summary of the method: as §1
Mus musculus [6] = test: Ex vivo inhibition of [125I]-CRF binding to CRF1 receptor in mouse pituitary gland at 20 mg/kg, po after 1 hr by gamma scintillation counting method; type: functional; summary of the method: as §1
[7] = target: T2, Corticotropin-releasing factor receptor 2 (Homo sapiens) (UniProt Q13324); test: Binding affinity to human CRF2alpha receptor up to 10 uM
T2 sequence (whole entry): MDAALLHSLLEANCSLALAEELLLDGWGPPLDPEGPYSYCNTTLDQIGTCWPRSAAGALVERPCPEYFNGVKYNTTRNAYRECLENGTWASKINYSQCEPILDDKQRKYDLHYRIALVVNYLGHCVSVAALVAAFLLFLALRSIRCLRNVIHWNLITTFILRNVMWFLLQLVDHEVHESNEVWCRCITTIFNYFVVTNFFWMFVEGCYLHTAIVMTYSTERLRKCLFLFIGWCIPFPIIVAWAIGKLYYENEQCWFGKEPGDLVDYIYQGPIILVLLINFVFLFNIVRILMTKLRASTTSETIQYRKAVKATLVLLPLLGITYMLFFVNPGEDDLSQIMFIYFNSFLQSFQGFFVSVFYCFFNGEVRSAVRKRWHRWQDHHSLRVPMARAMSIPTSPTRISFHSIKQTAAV

Mus musculus [8] = test: Ex vivo inhibition of [125I]-CRF binding to CRF1 receptor in mouse frontal cortex at 60 mg/kg, po after 1 hr by gamma scintillation counting method; type: functional; summary of the method: as §1
Mus musculus [9] = test: Ex vivo inhibition of [125I]-CRF binding to CRF1 receptor in mouse olfactory bulb at 60 mg/kg, po after 1 hr by gamma scintillation counting method; type: functional; summary of the method: as §1
Mus musculus [10] = test: Ex vivo inhibition of [125I]-CRF binding to CRF1 receptor in mouse pituitary gland at 60 mg/kg, po after 1 hr by gamma scintillation counting method; type: functional; summary of the method: as §1
Mus musculus [11] = test: Suppression of stress-induced activation of hypothalamus-pituitary-adrenocortical axis in mouse assessed as reduction of plasma ATCH level at 60 mg/kg, po after 1 hr by immunoradiometric assay; type: functional, organism-based
Summary of the method: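 Mice dosed orally with compound suspended in 0.5% methyl cellulose (10 mL/kg) 1 h before test. PBS given icv (5 µL/mouse); blood taken by decapitation 0.5 h later. Plasma separated by centrifugation at 4°C; ACTH measured by immunoradiometric assay. Mean ± SEM, n = 10, Dunnett's test vs vehicle.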

[12] = Solubility of the compound in pH 6.8 phosphate buffer with bile acid by HPLC analysis; type: physicochemical
Summary of the method: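 DMSO stock of compound added to pH 6.8 phosphate buffer containing bile acid. After incubation, precipitate removed by filter-plate filtration; dissolved compound in filtrate quantified by HPLC.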

[13] = target: T2, Corticotropin-releasing factor receptor 2 (Homo sapiens); test: Binding affinity to human CRF2beta receptor up to 10 uM

SMILES | IC50 [2] [nM] | viability at 24 h, 30 µM [1] [%] | further results
CCCN(CCC)c1cccc2nc(Nc3c(C)cc(C)cc3C)n(-c3ccccc3)c12 | 2200 | 32 | logD [3]: 6.31
CCCN(CCC)c1cccc2nc(Nc3c(C)cc(C)cc3C)n(C(C)C)c12 | 97 | 10 | logD [3]: 5.9
CCCN(CCC)c1cccc2nc(Nc3c(C)cccc3C)n(C)c12 | 140 | 72 | –
CCCN(CCC)c1cc(C)nc2c(-c3cnc(N(C)C)cc3C)c(C)nn12 | – | 51 | inhibition in vivo at 20 mg/kg (Mus musculus [4]): 95%; inhibition in vivo at 20 mg/kg (Mus musculus [5]): 96%; inhibition in vivo at 20 mg/kg (Mus musculus [6]): 98%
CCCN(CCC)c1ccc(Cl)c2nc(Nc3c(C)cc(Cl)cc3OC)n(C)c12 | – | – | Activity [7]: inactive; inhibition in vivo at 60 mg/kg (Mus musculus [8]): 86%; inhibition in vivo at 60 mg/kg (Mus musculus [9]): 83%; inhibition in vivo at 60 mg/kg (Mus musculus [10]): 101%; Activity (Mus musculus [11]): Active; solubility [12]: 33 µg/mL (≈ 75.8 µM); Activity [13]: inactive
COCCN(CCOC)c1cccc2nc(Nc3c(C)cc(Br)cc3OC)n(C)c12 | 65 | 92 | –
CCCN(CCC)c1c(Cl)ccc2nc(Nc3c(C)cc(Cl)cc3OC)n(C)c12 | > 10000 | 86 | –
CCCN(CCC)c1cccc2nc(Nc3ccc(C)cc3C)n(C)c12 | 84 | 79 | –
CCCN(CCC)c1cccc2nc(Nc3c(C)cc(C)cc3C)sc12 | 77 | 75 | –
CCN(CC)c1ccc(-c2ccccc2)c2nc(Nc3c(C)cc(Cl)cc3OC)n(C)c12 | > 10000 | 92 | –
CCCN(CCC)c1cccc2nc(Nc3c(C)cc(C)cc3C)[nH]c12 | 2500 | 41 | –
CCCN(CCC)c1c(Cl)cc(Cl)c2nc(Nc3c(C)cc(Cl)cc3OC)n(C)c12 | 170 | 72 | –
CCCN(CCC)c1cccc2nc(Nc3c(C)cc(C)cc3C)oc12 | 990 | 65 | –
CCN(CC)c1ccc(Cl)c2nc(Nc3c(C)cc(Cl)cc3OC)n(C)c12 | – | 76 | –

The next lines start with results.

IC50 [2] [nM] | SMILES | viability at 24 h, 30 µM [1] [%] | further results
11 | CCN(c1cccc2nc(Nc3c(C)cc(Br)cc3OC)n(C)c12)C(C)C | 87 | –
7.6 | CCN(CC)c1ccc(C)c2nc(Nc3c(C)cc(Cl)cc3OC)n(C)c12 | 72 | –
14 | CCCCN(CCCC)c1cccc2nc(Nc3c(C)cc(Br)cc3OC)n(C)c12 | 90 | –
13 | CCN(CC)c1ccc(C#N)c2nc(Nc3c(C)cc(Cl)cc3OC)n(C)c12 | 81 | –
14 | CCCN(CCC)c1cccc2nc(Nc3c(C)cc(Cl)cc3OC)n(C)c12 | – | –
14 | CCCN(CCC)c1ccc(C#N)c2nc(Nc3c(C)cc(Cl)cc3OC)n(C)c12 | 83 | –
15 | CCCN(CCC)c1cccc2nc(Nc3c(C)cc(C)cc3C)n(C)c12 | 89 | logD [3]: 5.23
13 | CCN(CC)c1cccc2nc(Nc3c(C)cc(Br)cc3OC)n(C)c12 | 93 | –
12 | CCCN(CCC)c1cccc2nc(Nc3c(C)cc(Br)cc3OC)n(C)c12 | 82 | logD [3]: 5.39
22 | CCCN(CCC)c1cccc2nc(Nc3c(C)cc(Cl)cc3C(C)C)n(C)c12 | 28 | logD [3]: 5.96
13 | CCN(CC)c1ccc(OC)c2nc(Nc3c(C)cc(Cl)cc3OC)n(C)c12 | 5 | –
